# Assay results: ChEMBL document CHEMBL4138315, “Synthesis and Evaluation of a Novel Bivalent Selective Antagonist for the Mu-Delta Opioid Receptor Heterodimer that Reduces Morphine Withdrawal in Mice” (J Med Chem, 2018)
# pIC50, pKi: −log10 of the molar value. The source made the active and inactive calls. The rule behind the calls is not given here. Where a SMILES comes first, the peptide text is derived from it. [ ]: non-standard residue; d: D form. ξ: configuration not given here. d2Nal = N[C@H](Cc1ccc2ccccc2c1)C(=O)O; ξTic = O=C(O)C1Cc2ccccc2CN1
# Key:
# [1] = biological target: T1, Delta-type opioid receptor (Homo sapiens, UniProt P41143); test: Displacement of [3H]-diprenorphine from human DOR expressed in CHO cell membranes after 80 mins by scintillation counting analysis
# T1 sequence (P41143 whole entry): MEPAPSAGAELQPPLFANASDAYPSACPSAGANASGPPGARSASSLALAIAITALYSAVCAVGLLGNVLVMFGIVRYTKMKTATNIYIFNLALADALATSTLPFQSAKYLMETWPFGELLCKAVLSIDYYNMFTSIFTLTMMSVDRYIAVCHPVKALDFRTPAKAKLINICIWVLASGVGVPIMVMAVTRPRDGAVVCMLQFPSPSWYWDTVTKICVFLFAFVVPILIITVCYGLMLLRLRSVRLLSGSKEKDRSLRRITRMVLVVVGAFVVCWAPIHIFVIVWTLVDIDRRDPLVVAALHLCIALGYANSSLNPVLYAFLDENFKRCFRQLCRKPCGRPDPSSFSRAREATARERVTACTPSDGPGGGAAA
# Procedure, shortened: (§1)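 Competition binding on MOR-, DOR- or MDOR-CHO membranes used a fixed 3H-diprenorphine level against competitor concentration curves; 30°C, 80 min, GF/B filtration, scintillation counting. Nonspecific binding defined with 500 nM each DMT-Tic-Ala-OH and CTAP. Ki was derived from IC50 and the 3H-diprenorphine KD in each line; MDOR data fitted with a 2-site model. N = 3-4, mean ± SEM.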
# [2] = biological target: T2, Mu-type opioid receptor (Homo sapiens, UniProt P35372); test: Antagonist activity at human MOR expressed in CHO cell membranes assessed as inhibition of CYM51010-induced [35S]-GTPgammaS binding preincubated for 5 mins followed by CYM51010 and [35S]-GTPgammaS addition measured after 80 mins; format: functional
# T2 sequence (P35372 whole entry): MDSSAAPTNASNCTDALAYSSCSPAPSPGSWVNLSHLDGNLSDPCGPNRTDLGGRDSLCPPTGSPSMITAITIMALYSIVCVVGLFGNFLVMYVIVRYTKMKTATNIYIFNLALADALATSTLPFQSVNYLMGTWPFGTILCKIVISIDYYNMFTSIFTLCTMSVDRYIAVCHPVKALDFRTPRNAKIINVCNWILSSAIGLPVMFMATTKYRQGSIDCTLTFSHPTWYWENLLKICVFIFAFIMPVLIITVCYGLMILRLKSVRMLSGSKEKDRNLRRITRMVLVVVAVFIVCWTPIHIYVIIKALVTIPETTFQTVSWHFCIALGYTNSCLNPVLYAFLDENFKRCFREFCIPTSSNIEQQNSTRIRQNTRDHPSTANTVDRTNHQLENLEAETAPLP
# Procedure, shortened: (§2)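 Membranes from CHO cells stably expressing human opioid receptor (N-terminal tagged) were preincubated 5 min with antagonist concentration curves, then given 1 µM CYM51010 and 0.1 nM 35S-GTPγS; 30°C, 80 min, GF/B filtration, scintillation counting. Normalized to CYM51010 alone (100%) and vehicle (0%). Fits: 1-site for MOR/DOR (IC50), 2-site for MDOR (IC50HIGH). N = 3-4, duplicate, mean ± SEM.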
# [3] = biological target: T2, Mu-type opioid receptor; test: Displacement of [3H]-diprenorphine from human MOR expressed in CHO cell membranes after 80 mins by scintillation counting analysis; procedure, shortened: as §1
# [4] = biological target: T1, Delta-type opioid receptor; test: Antagonist activity at human DOR expressed in CHO cell membranes assessed as inhibition of CYM51010-induced [35S]-GTPgammaS binding preincubated for 5 mins followed by CYM51010 and [35S]-GTPgammaS addition measured after 80 mins; format: functional; procedure, shortened: as §2
# [5] = organism: Homo sapiens; test: Selectivity ratio of KiH for human mu-delta opioid receptor heterodimer expressed in CHO cell membranes to Ki for human DOR expressed in CHO cell membranes; format: cell-based
# [6] = biological target: T3, Opioid receptors; mu & delta (Homo sapiens, UniProt P41143+P35372); test: Antagonist activity at human mu-delta opioid receptor heterodimer expressed in CHO cell membranes assessed as inhibition of CYM51010-induced [35S]-GTPgammaS binding at high site fraction preincubated for 5 mins followed by CYM51010 and [35S]-GTPgammaS addition measured after 80 mins; format: functional; procedure, shortened: as §2
# T3 sequence (P35372 whole entry, looked up): as the sequence (P35372 whole entry) above
# T3 sequence (P41143 whole entry, looked up): as the sequence (P41143 whole entry) above
# [7] = biological target: T3, Opioid receptors; mu & delta; test: Antagonist activity at human mu-delta opioid receptor heterodimer expressed in CHO cell membranes assessed as inhibition of CYM51010-induced [35S]-GTPgammaS binding at high site fraction preincubated for 5 mins followed by CYM51010 and [35S]-GTPgammaS addition measured after 80 mins relative to control; format: functional
# Procedure, shortened: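 35S-GTPγS coupling in MDOR-CHO membranes: 5 min antagonist pre-incubation, then 1 µM CYM51010 plus 0.1 nM 35S-GTPγS, 30°C for 80 min, filtration and scintillation read. A 3-variable 2-site antagonist fit gave FHIGH, the fraction of the high-potency site. N = 3-4 independent experiments.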
# [8] = biological target: T3, Opioid receptors; mu & delta; test: Displacement of [3H]-diprenorphine from human mu-delta opioid receptor expressed in CHO cell membranes after 80 mins by scintillation counting analysis; procedure, shortened: as §1
# [9] = biological target: T3, Opioid receptors; mu & delta; test: Displacement of [3H]-diprenorphine from human mu-delta opioid receptor heterodimer expressed in CHO cell membranes at high site fraction after 80 mins by scintillation counting analysis relative to control
# [10] = organism: Homo sapiens; test: Selectivity ratio of IC50H for human mu-delta opioid receptor heterodimer expressed in CHO cell membranes to IC50 for human DOR expressed in CHO cell membranes; format: cell-based
# [11] = biological target: T3, Opioid receptors; mu & delta; test: Antagonist activity at human mu-delta opioid receptor heterodimer expressed in CHO cell membranes assessed as inhibition of DAMGO-induced [35S]-GTPgammaS binding preincubated for 5 mins followed by DAMGO and [35S]-GTPgammaS addition measured after 80 mins; format: functional
# Procedure, shortened: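 MDOR-CHO membranes were preincubated 5 min with antagonist concentration curve, then 1 µM DAMGO and 0.1 nM 35S-GTPγS were added. Incubated 30°C, 80 min; filter harvest, scintillation counting. Normalized to agonist alone and vehicle. N = 3 independent experiments in duplicate.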
# [12] = biological target: Kappa-type opioid receptor (Homo sapiens) (UniProt P41145); test: Antagonist activity at human KOR expressed in CHO cell membranes assessed as inhibition of U50488-induced [35S]-GTPgammaS binding preincubated for 5 mins followed by U50488 and [35S]-GTPgammaS addition measured after 80 mins; format: functional
# Sequence of Kappa-type opioid receptor (Homo sapiens) (P41145 whole entry): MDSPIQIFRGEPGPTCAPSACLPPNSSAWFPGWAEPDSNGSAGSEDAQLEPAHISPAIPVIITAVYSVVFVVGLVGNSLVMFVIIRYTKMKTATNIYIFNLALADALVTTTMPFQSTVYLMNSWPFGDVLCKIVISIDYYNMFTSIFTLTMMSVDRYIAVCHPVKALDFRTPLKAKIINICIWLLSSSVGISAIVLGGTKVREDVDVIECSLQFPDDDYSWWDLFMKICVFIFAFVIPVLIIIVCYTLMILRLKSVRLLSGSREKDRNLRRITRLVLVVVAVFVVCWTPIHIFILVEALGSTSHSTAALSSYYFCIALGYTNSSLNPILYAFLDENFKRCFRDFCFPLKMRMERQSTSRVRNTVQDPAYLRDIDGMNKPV
# Procedure, shortened: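 KOR-CHO membranes (human receptor, N-terminal tag), antagonist concentration curve preincubated 5 min, then 1 µM U50,488 plus 0.1 nM 35S-GTPγS added. Incubated 30°C, 80 min; filtration and scintillation counting. Vehicle 0.1% DMSO in assay buffer with 0.1% BSA. Normalized to agonist alone (100%) and vehicle (0%). One-site curve fit; N = 3 independent experiments in duplicate.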
# [13] = organism: Mus musculus; test: Antinociceptive activity in CD1 mouse assessed as reduction in CYM51010-induced nociception at 10 nmol pretreated for 5 mins followed by CYM51010 injection measured up to 2 hrs by tail flick assay; format: functional, organism-based
# [14] = biological target: T3, Opioid receptors; mu & delta; test: Antagonist activity at human mu-delta opioid receptor heterodimer expressed in CHO cell membranes assessed as inhibition of CYM51010-induced [35S]-GTPgammaS binding at high site fraction at 100 uM preincubated for 5 mins followed by CYM51010 and [35S]-GTPgammaS addition measured after 80 mins relative to control; format: functional
Structure (SMILES),pKi ([1]; cho),pIC50 ([2]; cho),pKi ([3]; cho),pIC50 ([4]; cho),Ratio Ki [5],IC50H [6] [nM],Imax [7] [%],KiH [8] [nM],Imax [9] [%],Ratio IC50 [10],also measured
NCCCC[C@H](NC(=O)CCCNC(=O)CNC(=O)[C@@H]1Cc2ccccc2CN1C(=O)[C@@H](N)Cc1ccc(O)cc1)C(=O)O,6.60,,,,,,,,,,
N[C@@H](Cc1ccc(O)cc1)C(=O)N1Cc2ccccc2C[C@H]1C(=O)NCC(=O)NCCCC(=O)N[C@@H](CCCCNC(=O)CCNC(=O)CNC(=O)[C@@H](Cc1cccc2ccccc12)NC(=O)[C@H](Cc1ccccc1)NC(=O)[C@@H]1CCCN1C(=O)[C@@H](N)Cc1ccc(O)cc1)C(=O)O,7.01,< 6.00,< 6.00,7.17,,,,,,,
N[C@@H](Cc1ccc(O)cc1)C(=O)N1Cc2ccccc2C[C@H]1C(=O)NCC(=O)NCC(=O)NCCCCCC(=O)NCCC(=O)N[C@@H](CCCCNC(=O)CCNC(=O)CCCCCNC(=O)CCNC(=O)CNC(=O)[C@@H](Cc1cccc2ccccc12)NC(=O)[C@H](Cc1ccccc1)NC(=O)[C@@H]1CCCN1C(=O)[C@@H](N)Cc1ccc(O)cc1)C(=O)O,6.64,< 6.00,< 6.00,7.03,,,,,,,
N[C@@H](Cc1ccc(O)cc1)C(=O)N1Cc2ccccc2C[C@@H]1C(=O)NCC(=O)NCCCCC(=O)N[C@H](CCCCNC(=O)CNC(=O)[C@@H](Cc1cccc2ccccc12)NC(=O)[C@H](Cc1ccccc1)NC(=O)[C@@H]1CCCN1C(=O)[C@@H](N)Cc1ccc(O)cc1)C(=O)O,,,,,58,2.1,39,2,12,28,
N[C@@H](Cc1ccc(O)cc1)C(=O)N1Cc2ccccc2C[C@@H]1C(=O)NCC(=O)NCCCC(=O)N[C@H](CCCCNC(=O)CCNC(=O)CNC(=O)[C@@H](Cc1cccc2ccccc12)NC(=O)[C@H](Cc1ccccc1)NC(=O)[C@@H]1CCCN1C(=O)[C@@H](N)Cc1ccc(O)cc1)C(=O)O,,,,,78,1.6,43,1.3,9,43,
N[C@@H](Cc1ccc(O)cc1)C(=O)N1Cc2ccccc2CC1C(=O)O (stereo partly specified) (H-Tyr-[ξTic]-OH),,,,,,250,44,,,,IC50 [11]: 36.9 nM; inhibition [12]: inactive; pKi [1]: 6.64; Activity [13]: inactive; pIC50 [4]: 7.00
NCCCC[C@@H](NC(=O)CCCNC(=O)CNC(=O)[C@H]1Cc2ccccc2CN1C(=O)[C@@H](N)Cc1ccc(O)cc1)C(=O)O,,,,,,170,28,,,,
N[C@@H](Cc1ccc(O)cc1)C(=O)N1Cc2ccccc2C[C@H]1C(=O)NCC(=O)NCCCCC(=O)N[C@@H](CCCCNC(=O)CNC(=O)[C@@H](Cc1cccc2ccccc12)NC(=O)[C@H](Cc1ccccc1)NC(=O)[C@@H]1CCCN1C(=O)[C@@H](N)Cc1ccc(O)cc1)C(=O)O,6.92,< 6.00,< 6.00,7.24,,,,,,,
N[C@@H](Cc1ccc(O)cc1)C(=O)N1Cc2ccccc2C[C@H]1C(=O)NCC(=O)NCCC(=O)NCCCCCC(=O)N[C@@H](CCCCNC(=O)CCCCCNC(=O)CNC(=O)[C@@H](Cc1cccc2ccccc12)NC(=O)[C@H](Cc1ccccc1)NC(=O)[C@@H]1CCCN1C(=O)[C@@H](N)Cc1ccc(O)cc1)C(=O)O,6.54,< 6.00,< 6.00,7.00,,,,,,,
N[C@@H](Cc1ccc(O)cc1)C(=O)N1Cc2ccccc2C[C@@H]1C(=O)NCC(=O)NCCC(=O)NCCCCCC(=O)N[C@H](CCCCNC(=O)CCCCCNC(=O)CNC(=O)[C@@H](Cc1cccc2ccccc12)NC(=O)[C@H](Cc1ccccc1)NC(=O)[C@@H]1CCCN1C(=O)[C@@H](N)Cc1ccc(O)cc1)C(=O)O,,,,,35,20,41,8.1,15,5,
N[C@@H](Cc1ccc(O)cc1)C(=O)N1Cc2ccccc2C[C@@H]1C(=O)NCC(=O)NCC(=O)N[C@H](CCCCNC(=O)CNC(=O)[C@@H](Cc1cccc2ccccc12)NC(=O)[C@H](Cc1ccccc1)NC(=O)[C@@H]1CCCN1C(=O)[C@@H](N)Cc1ccc(O)cc1)C(=O)O,,,,,110,3.4,43,2.5,12,17,
N[C@@H](Cc1ccc(O)cc1)C(=O)N1Cc2ccccc2C[C@@H]1C(=O)NCC(=O)NCC(=O)NCCCCCC(=O)NCCC(=O)N[C@H](CCCCNC(=O)CCNC(=O)CCCCCNC(=O)CCNC(=O)CNC(=O)[C@@H](Cc1cccc2ccccc12)NC(=O)[C@H](Cc1ccccc1)NC(=O)[C@@H]1CCCN1C(=O)[C@@H](N)Cc1ccc(O)cc1)C(=O)O,,,,,15,48,37,16,12,2,
N[C@@H](Cc1ccc(O)cc1)C(=O)N1Cc2ccccc2C[C@H]1C(=O)NCC(=O)NCC(=O)N[C@@H](CCCCNC(=O)CNC(=O)[C@@H](Cc1cccc2ccccc12)NC(=O)[C@H](Cc1ccccc1)NC(=O)[C@@H]1CCCN1C(=O)[C@@H](N)Cc1ccc(O)cc1)C(=O)O,6.57,< 6.00,< 6.00,7.24,,,,,,,
NC(=O)[C@@H](Cc1ccc2ccccc2c1)NC(=O)[C@H](Cc1ccccc1)NC(=O)[C@@H]1CCCN1C(=O)[C@@H](N)Cc1ccc(O)cc1 (H-YPF[d2Nal]-NH2),,,,,,> 1000,,,,,Imax [14]: 0.43%; IC50 [11]: >= 3333 nM; inhibition [12]: inactive; pIC50 [2]: < 6.00; pKi [3]: < 6.00
